In series [1] the target is T1, Extracellular calcium-sensing receptor (Homo sapiens, UniProt P41180).
T1 sequence (P41180 whole entry): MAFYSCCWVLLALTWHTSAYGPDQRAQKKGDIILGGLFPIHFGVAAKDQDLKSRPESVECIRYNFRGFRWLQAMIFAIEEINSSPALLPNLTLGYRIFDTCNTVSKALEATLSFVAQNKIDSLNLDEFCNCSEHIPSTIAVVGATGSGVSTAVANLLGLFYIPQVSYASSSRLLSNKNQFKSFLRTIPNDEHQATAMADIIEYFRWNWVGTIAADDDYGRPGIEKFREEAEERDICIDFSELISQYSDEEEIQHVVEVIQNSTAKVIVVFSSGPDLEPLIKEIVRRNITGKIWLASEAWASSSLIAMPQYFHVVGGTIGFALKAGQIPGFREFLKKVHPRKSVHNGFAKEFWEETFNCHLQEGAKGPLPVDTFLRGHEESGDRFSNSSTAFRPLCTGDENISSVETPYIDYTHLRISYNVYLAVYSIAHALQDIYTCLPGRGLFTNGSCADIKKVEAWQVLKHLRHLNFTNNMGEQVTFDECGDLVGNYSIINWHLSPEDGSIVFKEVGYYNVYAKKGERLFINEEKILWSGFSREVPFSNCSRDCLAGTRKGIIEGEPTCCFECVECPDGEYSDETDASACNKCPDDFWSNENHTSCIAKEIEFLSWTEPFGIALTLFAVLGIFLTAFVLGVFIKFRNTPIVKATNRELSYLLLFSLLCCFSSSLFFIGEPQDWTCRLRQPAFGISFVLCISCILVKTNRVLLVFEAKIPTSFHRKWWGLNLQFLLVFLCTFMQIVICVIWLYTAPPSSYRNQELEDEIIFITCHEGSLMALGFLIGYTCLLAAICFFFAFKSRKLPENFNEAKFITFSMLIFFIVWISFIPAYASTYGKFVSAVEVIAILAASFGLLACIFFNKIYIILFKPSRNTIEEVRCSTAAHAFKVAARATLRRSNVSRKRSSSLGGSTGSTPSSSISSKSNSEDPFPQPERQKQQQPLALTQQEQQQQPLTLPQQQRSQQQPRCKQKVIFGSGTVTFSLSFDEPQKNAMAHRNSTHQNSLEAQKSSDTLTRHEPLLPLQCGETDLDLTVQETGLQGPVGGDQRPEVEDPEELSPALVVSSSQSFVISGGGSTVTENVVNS
Kind of series: Antagonist activity at CaSR expressed in CHO cells assessed as [35S]-GTPgammaS binding by scintillation counting. In kind it is functional, cell-based. (In general: GTPγS resists hydrolysis and so accumulates on activated G proteins.)

Series [2] in a line: Tmax in Crl:CD(SD) rat at 10 mg/kg, po administered with solubilized reagent. Further details: dose 10 mg/kg, route oral. The class given is ADME, organism-based. Particulars: in vivo. An outline of the steps: (§1)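 Nonfasted male rats, 8 weeks old, n = 3, single oral dose 10 mg/kg. Blood sampled at 0.25, 0.5, 1, 2, 4, 8 and 24 h and spun to plasma. Plasma deproteinized with acetonitrile, supernatant diluted in 0.01 mol/L ammonium acetate, re-centrifuged, assayed by HPLC. Mean ± SD reported.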

Series [3] in a line: AUC in Crl:CD(SD) rat at 10 mg/kg, po administered with solubilized reagent. The class given is ADME, organism-based. Further details: dose 10 mg/kg, route oral. Particulars: plasma. In a few lines:
as §1

A short description of series [4]: Cmax in Crl:CD(SD) rat at 10 mg/kg, po administered with solubilized reagent. In kind it is ADME, organism-based. Further details: dose 10 mg/kg, route oral. Particulars: in vivo. In a few lines: as §1
Series [5] can be described thus: AUC in Crl:CD(SD) rat at 10 mg/kg, po administered with 0.5% methylcellulose suspension. In kind it is ADME, organism-based. Further details: dose 10 mg/kg, route oral. Particulars: in vivo. In a few lines: as §1
Series [6] is described as follows: Tmax in Crl:CD(SD) rat at 10 mg/kg, po administered with 0.5% methylcellulose suspension. In kind it is ADME, organism-based. More on the design: dose 10 mg/kg, route oral. Particulars: in vivo. An outline of the steps:
as §1

The nature of series [7]: Mean residence time in Crl:CD(SD) rat at 10 mg/kg, po administered with solubilized reagent. In kind it is ADME, organism-based. More on the design: dose 10 mg/kg, route oral. The conditions noted are these: in vivo. An outline of the steps: as §1
Series [8] can be described thus: Cmax in Crl:CD(SD) rat at 10 mg/kg, po administered with 0.5% methylcellulose suspension. The class given is ADME, organism-based. More on the design: dose 10 mg/kg, route oral. The conditions noted are these: in vivo. In a few lines: as §1
Series [9] is described as follows: Mean residence time in Crl:CD(SD) rat at 10 mg/kg, po administered with 0.5% methylcellulose suspension. The class given is ADME, organism-based. Further details: dose 10 mg/kg, route oral. The conditions noted are these: in vivo. In a few lines:
as §1

pIC50: −log10 of the molar value.

As to `O=C(Nc1cnn2c1N[C@H](c1ccccc1)C[C@@H]2C(F)(F)F)C12CC3CC(CC(C3)C1)C2`, in series [1], the negative logarithm of the IC50 (pIC50) is under 5.00. As to `CC(C)(C)[C@@H]1C[C@H](C(F)(F)F)n2ncc(C(=O)NC34CC5CC(CC(C5)C3)C4)c2N1`, the pIC50 in series [1] is under 5.00. On to `O=C(NC12CC3CC(CC(C3)C1)C2)c1cnn2c1N[C@H](c1ccccc1)C[C@@H]2c1ccccc1`, for which, in [1], the negative-log IC50 (pIC50) is 6.15. Regarding `O=C(OC12CC3CC(CC(C3)C1)C2)c1cnn2c1N[C@H](c1ccccc1)C[C@@H]2C(F)(F)F`, the negative logarithm of the IC50 (pIC50) in series [1] is 7.01. On to `CC1(C)C[C@@H](c2ccccc2)Nc2c(C(=O)NC34CC5CC(CC(C5)C3)C4)cnn21`, for which the Tmax worked out at 0.67 h in [2] and 1.3 h in series [6]. Also, the AUC turned out to be 1.27 µg·h/mL in series [3] and 0.591 µg·h/mL in series [5]. In addition, the Cmax in series [4] worked out at 0.237 µg/mL; in [8] it was 0.064 µg/mL. Further, in [1], the pIC50 is 8.00. Further, the MRT in [7] is 4.48 h; in series [9], 4.65 h. `C[C@@H]1C[C@H](c2ccccc2)n2ncc(C(=O)NC34CC5CC(CC(C5)C3)C4)c2N1`: the pIC50 in series [1] is under 5.00. Still for that read-out and setting: with `FC(F)(F)[C@H]1C[C@@H](c2ccccc2)Nc2c(CNC34CC5CC(CC(C5)C3)C4)cnn21` the figure was under 5.00.

As to `O=C(NC12CC3CC(CC(C3)C1)C2)c1cnn2c1N[C@H](c1ccc(Cl)cc1)C[C@@H]2C(F)(F)F`, the pIC50 in series [1] was under 5.00.

For `O=C(NC12CC3CC(CC(C3)C1)C2)c1cnn2c1N[C@H](c1ccccc1Cl)C[C@@H]2C(F)(F)F`, the pIC50 in [1] is 6.96. On to `O=C(NC12CC3CC(CC(C3)C1)C2)c1cnn2c1N[C@H](c1cccnc1)C[C@@H]2C(F)(F)F`, for which, in series [1], the pIC50 was under 5.00. On the same count and under the same terms, with `CC1(C)C=C(c2ccccc2)Nc2c(C(=O)NC34CC5CC(CC(C5)C3)C4)cnn21` the figure was 6.24; with `O=C(NC12CC3CC(CC(C3)C1)C2)c1cnn2c1N[C@H](c1ccco1)C[C@@H]2C(F)(F)F`, 6.40; with `O=C(NC12CC3CC(CC(C3)C1)C2)c1cnn2c1NCC[C@@H]2C(F)(F)F`, under 5.00. Same read-out and setting: with `CN1c2c(C(=O)NC34CC5CC(CC(C5)C3)C4)cnn2[C@@H](C(F)(F)F)C[C@H]1c1ccccc1` the figure was under 5.00; with `O=C(NC12CC3CC(CC(C3)C1)C2)c1cnn2c1N[C@H](c1cccc(Cl)c1)C[C@@H]2C(F)(F)F`, 6.49. Still for that read-out and setting: with `CCc1ccc([C@@H]2C[C@H](C(F)(F)F)n3ncc(C(=O)NC45CC6CC(CC(C6)C4)C5)c3N2)cc1` the figure was under 5.00; with `O=C(NC12CC3CC(CC(C3)C1)C2)c1cnn2c1N[C@H](c1ccccc1)CC2`, 5.28. As to `C[C@H]1C[C@@H](c2ccccc2)Nc2c(C(=O)NC34CC5CC(CC(C5)C3)C4)cnn21`, the pIC50 in series [1] is 7.12. The same measure, in the same setting: with `COc1ccc([C@@H]2C[C@H](C(F)(F)F)n3ncc(C(=O)NC45CC6CC(CC(C6)C4)C5)c3N2)cc1` the figure was under 5.00; with `O=C(NC12CC3CC(CC(C3)C1)C2)c1cnn2c(C(F)(F)F)cc(-c3ccccc3)nc12`, under 5.00; with `O=C(NC12CC3CC(CC(C3)C1)C2)c1cnn2c1N[C@H](c1ccccc1)C[C@@H]2C(F)(F)F`, 7.40.

For orientation: pIC50 means the negative decadic logarithm of the IC50, by convention in mol/L. One may read the Tmax as the time from dosing to the highest level. For orientation: AUC means concentration integrated over time. Read a high AUC as more exposure. One may read the Cmax as the maximum level reached in the sampled fluid or tissue. Usually MRT stands for a mean duration of stay, worked out from the concentration-time curve.

The record behind these values is ChEMBL document CHEMBL1287772, “Synthesis and structure-activity relationship of tetrahydropyrazolopyrimidine derivatives--a novel structural class of potent calcium-sensing receptor antagonists” (Bioorg Med Chem, 2010).
